MEKK2wt PB1 HTS: raises or lowers MEK5 binding to wildtype human MEKK2 PB1 domain; Q9Y2U5; bead flow cytometry, Alexa488-MEK5 binding to MEKK2 WT; actives lie on both sides; binding response (% of control), % at 10 µM; actives 1.1% (n = 290,000); in the data active means binding response below about 67% or above about 130%
Dynein transport: dynein cargo transport inhibition; 3617.4 mouse cells, GR-EGFP nuclear translocation imaging; test concentration mostly 20 µM; stimulated with dexamethasone, 1 µM; stronger effect = lower value; z-score, hits read low; actives 0.47% (n = 220,000);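 active means plate z-score of nuclear minus cytoplasmic receptor signal below a set negative limit, without overly bright fluorescence or cell loss, cut at about -3.5 in these data, passing the limit was not always enough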;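 further: z-score of nuclear minus cytoplasmic ring GR-EGFP intensity difference per well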
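Buffer or medium: tetracycline-free induction medium containing charcoal-stripped FBS / Reagent: dexamethasone agonist, 1.0 µM final, for 30 min / Technique: automated 10x imaging of fixed Hoechst-stained cells / Times: induction 48 h, compound 1 h, agonist 30 min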
ATG4B inh: inhibitors of human ATG4B cysteine protease | Q9Y4P1 | ATG4B cleavage of LC3-PLA2, NBD-HPC fluorescence, 1 h | inhibition, % at 8.33 µM | actives 0.51% (n = 340,000) | AID 504462; in the data active means inhibition above about 40%
MEKK2mut PB1 HTS: signal of MEK5 binding to mutant human MEKK2 PB1 domain; actives 0.35% (n = 290,000); bead flow cytometry, Alexa488-MEK5 binding to MEKK2 mutant; percent response, % at 10 µM; in the data active means percent response above about 24%, passing the limit was not always enough
MEKK3 PB1 HTS: raises or lowers MEK5 binding to the human MEKK3 PB1 domain. Q99759. bead-based flow cytometry, Alexa488-MEK5 binding to MEKK3; actives lie on both sides; 0 = blocked by unlabeled MEK5, 100 = vehicle. binding response (% of control), % at 10 µM. actives 1.4% (n = 290,000);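 active means binding response more than 3 SD above or below the average of its plate-row segment, actives on both sides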;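 further: Alexa488 bead fluorescence after subtracting the streptavidin-only scavenger bead signal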
Target sequence (Q99759 whole entry, looked up, the tested form may be a part): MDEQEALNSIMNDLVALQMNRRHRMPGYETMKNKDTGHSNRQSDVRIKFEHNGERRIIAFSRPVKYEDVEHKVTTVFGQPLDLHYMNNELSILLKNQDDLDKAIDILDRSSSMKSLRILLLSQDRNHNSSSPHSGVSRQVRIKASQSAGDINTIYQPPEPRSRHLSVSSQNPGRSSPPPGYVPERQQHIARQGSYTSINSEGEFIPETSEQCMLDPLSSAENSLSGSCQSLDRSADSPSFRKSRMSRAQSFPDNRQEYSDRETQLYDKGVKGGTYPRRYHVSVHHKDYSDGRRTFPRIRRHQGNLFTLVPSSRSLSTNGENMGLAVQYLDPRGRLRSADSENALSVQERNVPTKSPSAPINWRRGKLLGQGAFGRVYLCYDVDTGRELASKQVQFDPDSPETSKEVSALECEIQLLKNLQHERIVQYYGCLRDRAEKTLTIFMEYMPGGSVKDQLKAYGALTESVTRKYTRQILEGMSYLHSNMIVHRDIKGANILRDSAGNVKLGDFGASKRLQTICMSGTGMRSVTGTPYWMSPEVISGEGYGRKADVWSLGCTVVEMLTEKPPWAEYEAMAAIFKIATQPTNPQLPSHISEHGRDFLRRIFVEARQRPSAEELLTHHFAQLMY
Beta2AR agonist: human beta-2 adrenergic receptor agonism by FAP. P07550. Am2.2-beta2AR cells, FAP receptor internalization, flow cytometry. response, % (no concentration beside the values). actives 0.43% (n = 340,000). AID 504454;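 active means response above a set limit, near 3 SD of response in nonfluorescent compounds, cut at about 42% in these data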
* = called active by the depositor; . = no result given; [ ] = dose if it differs, or a comment. Most compounds without a hit are left out; they make up all but 2.9% or so of the library.

SMILES	MEKK2wt PB1 HTS	Dynein transport	ATG4B inh	MEKK2mut PB1 HTS	MEKK3 PB1 HTS	Beta2AR agonist
Cc1ccc(NC(=O)CN2C(=O)S/C(=C\c3cccn3-c3cccc(C(=O)O)c3)C2=O)cc1C	89	-0.44	22	-8	96	2
CCOC(=O)C1CCCC12Nc1cccc3cccc(c13)N2 (stereo unspecified)	.	.	-16	.	.	-3
CCc1cccc(OCC(O)Cn2c(N3CCCCC3)nc3c2c(=O)[nH]c(=O)n3C)c1 (stereo unspecified)	101	.	-10	4	102	-1
CCOCc1nnc(NC(=O)CS(=O)(=O)c2ccc(C)cc2)s1	77	.	-9	-10	80*[inhibitor]	-3
Cc1cc(-c2ccccc2)nc(SC(C(=O)O)c2ccccc2)n1 (stereo unspecified)	-1.0*	-0.028	-6	4	103	5
Cc1nnc(N2CCOCC2)c2nn(-c3cccc(Cl)c3)c(C)c12	80	-0.66	3	85*	122	-53
NC(=O)CC(NC(=O)c1ccc(Br)cc1)c1ccc(N2CCN(c3ccccc3)CC2)c([N+](=O)[O-])c1 (stereo unspecified)	98	.	-12	-4	100	-13
CCN(CC)S(=O)(=O)c1ccc(OC)c(NC(=O)C2CC(=O)N(c3ccc4c(c3)OCCO4)C2)c1 (stereo unspecified)	-2.0*[inhibitor]	.	1	-21	0.0*[inhibitor]	-5
COc1ccc(C(=O)OCC(=O)NCC2CCCO2)c(F)c1 (stereo unspecified)	.	.	-2	.	.	-6
O=C1CN(C(=O)c2ccc(Cl)c([N+](=O)[O-])c2)c2ccccc2N1	101	.	-4	5	100	5
Cc1cc(Cl)c2oc(C(=O)N(C)CC3CCOCC3)c(C)c2c1	43*[inhibitor]	.	-3	-39	31*[inhibitor]	8
CC12CCC(C[N+](C)(C)C1)C2(C)C (stereo unspecified)	33*	-0.18	-4	91*	111	3
CCOc1cc(C=O)c(Br)cc1OC1CCCC1	100	0.064	9	2	103	44*
COCCNC(=S)N(CCc1c(C)[nH]c2ccc(F)cc12)Cc1cccnc1	119	.	-8	21	104	-6
COc1ccc(CCNCc2ccc(OCc3ccccc3)cc2)cc1	136*	.	5	13	104	17
C=CCNC(=O)/C(C#N)=C/c1ccccc1[N+](=O)[O-]	4.0*	0.093	8	19	98	-2
O=Cc1ccccc1OCCOc1ccccc1C=O	92	1.2	71*	4	90	13
COC(=O)C1=C(C)N(Cc2ccccc2)C(=S)N[C@H]1c1cccc(F)c1	98	.	2	-1	100	4
CN(C)CCCNC(=O)C[C@H]1C[C@H](C(=O)N2CCOCC2)[C@@]2(CCC3CCCC3)c3[nH]c4cc(-c5ccco5)ccc4c3CCN2C1=O	.	.	14	.	.	63*
O=C1/C(=C/c2ccncc2)CCC/C1=C\c1ccncc1	86	-7*	1	-8	89	47*
O=C1C(Nc2ccc(O)cc2)=C/C(=N/S(=O)(=O)c2cccs2)c2ccccc21	97	-0.57	29	-4	101	61*
CN1C(=O)CSc2ccc(NC(=O)N3CCC(N4CCCCC4)CC3)cc21	-1.0*	-0.48	9	15	102	5
CCOc1ccc(S(=O)(=O)n2ccnc2C)cc1	107	.	.	6	100	.
COc1ccccc1CNC(=O)CN1C(=O)N(C)C2(CCCCC2)C1=O	.	.	0	.	.	2
COc1ccc(C(OCC(O)CNCCc2ccccc2)c2ccc(OC)cc2)cc1 (stereo unspecified)	151*	.	0	6	99	32
SMILES	MEKK2wt PB1 HTS	Dynein transport	ATG4B inh	MEKK2mut PB1 HTS	MEKK3 PB1 HTS	Beta2AR agonist
COC(=O)c1cc(=O)n(Cc2ccc3c(c2)OCO3)c(=Nc2ccc(F)cc2)s1	104	-3.3	0	3	107	6
CN(C)Cc1nc2ccccc2c(=O)n1Cc1nc(-c2cccc([N+](=O)[O-])c2)cs1	112	-0.56	-3	-3	105	-2
CCOC(=O)N1CCC(NC(=S)Nc2ccc3nc(N4CCN(CC)CC4)cc(C)c3c2)CC1	131	-0.58	1	13	106	50*
CC1CCc2c(sc(NC(=O)CSc3nc(N)cc(=O)[nH]3)c2C(N)=O)C1 (stereo unspecified)	.	.	-7	.	.	6
O=C(Nc1ccc(N2CCCC2)cc1)c1cccc(-c2cc3ccccc3oc2=O)c1	95	-0.48	34	15	101	57*
COC(=O)CCS(=O)(=O)c1nc(-c2ccccc2)cc(C(F)(F)F)n1	95	-2.4	1	-5	90	97*
CCN(CC(=O)Nc1cc(Cl)ccc1C)C(=O)c1cc([N+](=O)[O-])ccc1N1CCOCC1	.	.	3	.	.	3
COc1ccc(S(=O)(=O)N2CCOCC2)cc1C(=O)N1CCCCC1	108	.	2	5	100	7
CC(C)OCCCN1C(=O)c2[nH]nc(-c3ccccc3O)c2C1c1cccc(Cl)c1 (stereo unspecified)	110	0.31	-24	3	138*	-4
O=C(CNC(=S)NC(=O)c1ccccc1Br)c1ccccc1	103	-0.11	-1	6	104	4
Cc1cccc(C(=O)O/N=C(\N)Cc2cccc3ccccc23)c1	95	.	46*	-5	98	3
O=C(NC1CC1)c1cccc(S(=O)(=O)N2CCOCC2)c1	.	.	5	.	.	7
CC(=O)NS(=O)(=O)c1ccc2c(c1)C(=O)c1cc(S(=O)(=O)NC(C)=O)ccc1-2	-8.0*	.	-2	-3	98	2
CCOC(=O)CCS(=O)(=O)c1nc(-c2ccccc2)cc(C(F)(F)F)n1	100	-1.8	-3	-3	97	60*
COc1ccc(S(=O)(=O)NCCc2csc(-c3cccnc3)n2)cc1	112	-0.88	8	5	107	-8
COc1ccc(C2=NN(C(=O)CSc3ncccn3)C(c3cccc(OC)c3OC)C2)cc1 (stereo unspecified)	-7.0*	-0.24	-11	-27	87	3
COc1ccc(S(=O)(=O)Nc2ccncc2)c(C)c1C	101	-0.021	-2	-1	107	-4
CC(C)(C)C1CCc2c(C(=O)NNC(=O)/C=C/C(=O)O)csc2C1 (stereo unspecified)	107	-0.17	0	1	123	48*

Source: PubChem BioAssay
